Data set [1] addresses T1, Transient receptor potential cation channel subfamily V member 1 (Homo sapiens, UniProt Q8NER1). In words: Antagonist activity in pH 5.5-induced FLIPR assays in HEK293 cells expressing human TRPV1. Type of data set: functional, cell-based. Summed up: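 Human TRPV1-expressing HEK293 line stimulated by low pH (pH 5.5) as agonist; antagonism measured as inhibition of calcium influx by FLIPR. IC50 reported as mean ± SEM from at least three determinations.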

Data set [2] deals with T1, Transient receptor potential cation channel subfamily V member 1. In words: Antagonist activity in capsaicin-induced FLIPR assays in HEK293 cells expressing human TRPV1. It counts as functional, cell-based. Summed up:
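HEK293 cells stably expressing human TRPV1; channel activated with 100 nM capsaicin and block of the calcium influx read on a fluorometric imaging plate reader (FLIPR). IC50 given as mean ± SEM of at least three determinations.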

Data set [3] can be described thus: Terminal half life value in rat at single dose of 3 mg/kg intravenously. It counts as ADME, organism-based. Also on record: dose 3 mg/kg, route intravenous. Particulars: in vivo, iv. The gist of the method:
(§1)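 Rat pharmacokinetics: systemic exposure estimated after a single 3 mg/kg intravenous dose and, separately, a single 30 mg/kg oral dose. Parameters derived include Vd, CL, terminal t1/2, Tmax, Cmax and oral bioavailability (F%).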

Data set [4] in a line: Clearance value in rat at single dose of 3 mg/kg iv dose. The conditions noted are these: in vivo.
The nature of data set [5]: Bioavailability in rat at single dose of 30 mg/kg orally. The conditions noted are these: in vivo, oral.
Data set [6] is described as follows: Bioavailability in rat (single dose 30 mg/kg p.o.). Type of data set: ADME, organism-based. Particulars: in vivo, po. Summed up: as §1
A short description of data set [7]: Volume distribution in rat at single dose of 3 mg/kg intravenously. Type of data set: ADME, organism-based. On the set-up: dose 3 mg/kg, route intravenous. Particulars: in vivo, iv. Summed up: as §1
Data set [8] is described as follows: Terminal half life value in rat at single dose of 3 mg/kg iv dose. Particulars: in vivo.
Data set [9] in a line: Time taken for cmax value in rat at single dose of 30 mg/kg oral dose. It counts as ADME, organism-based. Also on record: dose 30 mg/kg, route oral. Particulars: in vivo. Summed up:
as §1

A short description of data set [10]: Clearance value in rat at single dose of 3 mg/kg intravenously. The conditions noted are these: in vivo, iv. Type of data set: ADME, organism-based. On the set-up: dose 3 mg/kg, route intravenous. Summed up:
as §1

Data set [11] is described as follows: Cmax value in rat at single dose of 30 mg/kg oral dose. Type of data set: ADME, organism-based. Also on record: dose 30 mg/kg, route oral. Particulars: in vivo. The gist of the method:
as §1

Some results are limits rather than exact numbers.

T1 sequence (Q8NER1 whole entry): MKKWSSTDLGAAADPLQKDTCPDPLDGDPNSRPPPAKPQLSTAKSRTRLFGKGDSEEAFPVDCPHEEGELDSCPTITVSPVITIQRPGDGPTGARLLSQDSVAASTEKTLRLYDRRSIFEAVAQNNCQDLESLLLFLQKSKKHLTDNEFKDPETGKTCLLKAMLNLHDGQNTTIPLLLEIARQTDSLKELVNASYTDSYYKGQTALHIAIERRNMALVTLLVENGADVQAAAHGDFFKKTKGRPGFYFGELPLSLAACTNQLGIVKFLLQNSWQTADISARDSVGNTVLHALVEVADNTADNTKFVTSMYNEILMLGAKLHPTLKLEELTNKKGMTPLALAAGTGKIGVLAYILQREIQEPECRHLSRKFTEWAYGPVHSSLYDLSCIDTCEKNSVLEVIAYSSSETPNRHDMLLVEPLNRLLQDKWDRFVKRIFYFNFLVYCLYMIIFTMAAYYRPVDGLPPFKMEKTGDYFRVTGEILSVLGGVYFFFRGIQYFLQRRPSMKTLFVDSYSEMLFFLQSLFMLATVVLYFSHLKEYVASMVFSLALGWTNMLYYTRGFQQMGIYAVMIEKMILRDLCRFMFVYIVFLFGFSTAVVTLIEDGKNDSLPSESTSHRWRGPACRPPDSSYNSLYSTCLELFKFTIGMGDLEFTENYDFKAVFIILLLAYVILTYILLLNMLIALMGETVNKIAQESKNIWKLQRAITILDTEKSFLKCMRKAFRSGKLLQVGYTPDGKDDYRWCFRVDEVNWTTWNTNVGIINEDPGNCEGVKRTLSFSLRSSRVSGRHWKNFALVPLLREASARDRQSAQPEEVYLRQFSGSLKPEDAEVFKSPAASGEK

Regarding `CC(C)(C)c1ccc2oc(N3CCN(c4ncccc4Cl)CC3)nc2c1`, the IC50 in data set [1] is over 10000 nM; in data set [2] it was 2140 nM.
`C[C@@H]1CN(c2ncccc2Cl)CCN1c1nc2cc(C(C)(C)C)ccc2o1`: in data set [1], the IC50 is 1410 nM.
For `C[C@@H]1CN(c2nsnc2Cl)CCN1c1nc2ccc(C(C)(C)C)cc2[nH]1`, the IC50 in data set [1] was over 10000 nM; in [2] it was 776 nM.
For `Cc1cc2nc(N3CCN(c4ncccc4Cl)C[C@H]3C)[nH]c2cc1C`, in that order: 10000 nM and 113 nM.
In the case of `Cc1cc2nc(N3CCN(c4ncccc4Cl)CC3)n(C)c2cc1C`, the IC50 in [1] is over 25000 nM; in [2] it was 5450 nM.
`C[C@@H]1CN(c2ncccc2Cl)CCN1c1nc2ccc(Cl)cc2[nH]1` had a concentration for half-maximal inhibition (IC50) in [2] of 325 nM.
As for `Cc1cc2nc(N3CCN(c4ncccc4Cl)C[C@@H]3C)[nH]c2cc1C`, the IC50 in data set [1] is over 25000 nM; in data set [2], 5770 nM.
`C[C@@H]1CN(c2ncccc2Cl)CCN1c1nc2ccc(C(C)(C)C)cc2[nH]1`: the half-life is 35.4 min in data set [3] and 36 min in data set [8]. Further, the results for the IC50 in [1] and in [2] were 104 nM and 90.4 nM, respectively. In addition, the clearance was 133 mL/min/kg in [4] and 134 mL/min/kg in data set [10]. Further, the bioavailability in [5] and in [6] was 19.7% throughout. Also, the Vd in data set [7] turned out to be 6.87 L/kg. Moreover, in data set [9], the Tmax amounted to 180 min. In [11], the peak level (Cmax) was 300 ng/mL.
For the compound `C[C@@H]1CN(c2ncccc2C(F)(F)F)CCN1c1nc2ccc(C(C)(C)C)cc2[nH]1`, the IC50 in [1] turned out to be 1780 nM; in [2], 32.4 nM.
Take `CC(C)(C)c1ccc2nc(N3CCN(c4ncccc4Cl)CC3)[nH]c2c1`: the IC50 is 1690 nM in data set [1] and 136 nM in [2].
For the compound `COc1ccc2nc(N3CCN(c4ncccc4Cl)C[C@H]3C)[nH]c2c1`, in data set [2], the IC50 amounted to 665 nM.
In turn, `Cc1cccnc1N1CCN(c2nc3ccc(C(C)(C)C)cc3[nH]2)[C@H](C)C1` registered an IC50 in data set [1] of 597 nM.
In data set [6], `CC(C)(C)c1ccc(NC(=O)N2CCN(c3ncccc3Cl)CC2)cc1` came in with a bioavailability of 15%.
Take `C[C@H]1CN(c2ncccc2Cl)CCN1c1nc2ccc(C(C)(C)C)cc2[nH]1`: the half-inhibitory concentration (IC50) in data set [1] came to 3610 nM; in data set [2], 948 nM.

For orientation: IC50 means the concentration needed to halve the response being measured. A low value points to greater potency. For orientation: half-life means the time needed for the level to fall by half in the phase considered. Usually clearance stands for the volume of plasma or blood freed of the substance per unit of time. By bioavailability is commonly meant the share of a dose that reaches the circulation, judged against a reference dose that is usually intravenous. Lower therefore signals little systemic uptake. As a reminder, the Vd is a proportionality between amount in the body and measured concentration, not a real space. Low readings indicate confinement near the circulation, high ones extensive tissue distribution. For orientation: Tmax means the time from dosing to the highest level. One may read the Cmax as the peak of the concentration-time curve.

The values above are taken from ChEMBL document CHEMBL1144293, “4-(2-Pyridyl)piperazine-1-benzimidazoles as potent TRPV1 antagonists” (Bioorg Med Chem Lett, 2005).
